Assay results published in ChEMBL document CHEMBL4342502, “Synthesis and Antichlamydial Activity of Molecules Based on Dysregulators of Cylindrical Proteases” (J Med Chem, 2020).
Activity calls are given as the source filed them.

Key:
Klebsiella pneumoniae = assay: Antibacterial activity against Klebsiella pneumoniae ATCC 700603 assessed as bacterial growth inhibition at 32 ug/ml measured after 16 hrs by broth microdilution method; format: functional, organism-based
[1] = Mutagenicity in Drosophila melanogaster somatic cells assessed as frequency of clone formation in ST crosses at 0.25 to 1 mM by SMART assay; format: ADME; conditions: 1000 µM
In short: (§1)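 Drosophila SMART wing-spot assay, ST and HB crosses. Third-instar larvae (72 ± 4 h) placed on hydrated instant mashed potato medium containing compound at 0.25, 0.5 or 1.0 mM final. Negative control: water with 1% Tween-80 and 3% ethanol. Statistics by Frei and Würgler two-sided U test, P≤0.05.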

Cryptococcus neoformans = assay: Antifungal activity against Cryptococcus neoformans var. grubii H99 ATCC […] as fungal growth inhibition at 32 ug/ml measured after 16 hrs by broth microdilution method; format: functional, organism-based; conditions: var. grubii H99 ATCC 208821
Chlamydia trachomatis [2] = assay: Anti-chlamydial activity against Chlamydia trachomatis Serovar LGV-L2 infected in Hep2 cells assessed as inhibition of chlamydial inclusion at 50 ug/ml treated at 8 hrs post infection and measured at 24 hrs post-infection by immunofluorescence assay; format: functional, organism-based
In short: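 HEp-2 cells infected with C. trachomatis serovar L2. Compounds at 50 μg/mL added 8 hpi; inclusion number and size assessed by immunofluorescence at 24 hpi against untreated cells. Cell morphology and viability checked by phase-contrast microscopy.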

Candida albicans = assay: Antifungal activity against Candida albicans ATCC 90028 assessed as fungal growth inhibition at 32 ug/ml measured after 16 hrs by broth microdilution method; format: functional, organism-based
HeLa 229 = assay: Cytotoxicity against human HeLa 229 cells assessed as cell viability at 50 ug/ml after 24 hrs by CCK-8 assay relative to control; format: cell-based; conditions: hela 229, 24 h
In short: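 HeLa 229 cells kept in DMEM with 10% FBS and 1% penicillin/streptomycin at 37 °C, 5% CO2. Seeded at 5000 cells/well and dosed next day at 50 μg/mL in triplicate for 24 h, against DMSO-matched controls. CCK-8 reagent added for 2 h, then corrected absorbance read at 450 nm.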

Escherichia coli [3] = assay: Antibacterial activity against Escherichia coli ATCC 25922 assessed as bacterial growth inhibition at 32 ug/ml measured after 16 hrs by broth microdilution method; format: functional, organism-based
Escherichia coli [4] = assay: Antibacterial activity against Escherichia coli K12 assessed as bacterial growth inhibition at 32 ug/ml measured after 16 hrs by broth microdilution method; format: functional, organism-based; conditions: K-12
In short: (§2)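 Broth microdilution in Mueller Hinton broth, triplicate. Direct colony suspension at 1.5 x 10^8 CFU/mL diluted to ~10^5 CFU/mL. Serial dilutions made from DMSO stocks at 1 mg/mL; vancomycin positive control, blank medium negative control. Incubated 16 h at optimum temperature. MIC is the lowest concentration without visible growth at 600 nm; mean of triplicate determinations.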

Staphylococcus aureus [5] = assay: Antibacterial activity against methicillin-resistant Staphylococcus aureus ATCC 43300 assessed as bacterial growth inhibition at 32 ug/ml measured after 16 hrs by broth microdilution method; format: functional, organism-based
Pseudomonas aeruginosa = assay: Antibacterial activity against Pseudomonas aeruginosa ATCC 27853 assessed as bacterial growth inhibition at 32 ug/ml measured after 16 hrs by broth microdilution method; format: functional, organism-based
[6] = Toxicity in Drosophila melanogaster assessed as survival rate at 0.25 to 1 mM; conditions: 1000 µM
In short: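 Drosophila SMART assay using third-instar larvae (72 ± 4 h) from ST and HB crosses. Larvae exposed in hydrated instant mashed-potato medium at 0.25, 0.5 and 1.0 mM final. Vehicle control: water with 1% Tween-80 and 3% ethanol. Survival of treated groups compared statistically with the vehicle control.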

Staphylococcus aureus [7] = assay: Antibacterial activity against Staphylococcus aureus JE2 assessed as bacterial growth inhibition at 32 ug/ml measured after 16 hrs by broth microdilution method; format: functional, organism-based; in short: as §2
[8] = Mutagenicity in Drosophila melanogaster somatic cells assessed as frequency of clone formation in HB crosses at 0.25 to 1 mM by SMART assay; format: ADME; conditions: 1000 µM; in short: as §1
Acinetobacter baumannii = assay: Antibacterial activity against Acinetobacter baumannii ATCC 19606 assessed as bacterial growth inhibition at 32 ug/ml measured after 16 hrs by broth microdilution method; format: functional, organism-based; conditions: ATCC 19606 = CIP 70.34 = JCM 6841
[9] = (§3) Activation of recombinant human C-terminal 6xHis-tagged ClpP expressed in Escherichia coli assessed as induction of casein degradation at 0.1 to 1 uM using FITC-labelled casein as substrate pretreated with enzyme for 30 mins followed by substrate addition and measured every 3 mins for 3 hrs in absence of AAA+ chaperone by fluorescence based tecan-plate reader assay
In short: (§4)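 Recombinant C-terminal His6-tagged ClpP, expressed in a clpAPX-null E. coli strain and purified (mammalian ClpP without mitochondrial signal, codon-optimized). ClpP at 1 or 0.1 μM (E. coli), 1 μM (human, mouse) or 6 μM (chlamydial ClpP1 and ClpP2) preincubated with compound or DMSO, 30 min, 32 °C, in HEPES pH 7.6/KCl/MgCl2/DTT/glycerol buffer. 20 μM FITC-casein then added. Fluorescence (ex 490/em 525 nm) read every 3 min for 3 h. At least three runs on at least two protein preparations.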

Chlamydia trachomatis [10] = assay: as §3, with “Chlamydia trachomatis Serovar LGV-L2” for “human”, “6xhis-tagged ClpP1/ClpP2 dimer” for “6xHis-tagged ClpP”; in short: as §4
[11] = as §3, with “mouse” for “human”; in short: as §4
[12] = target: ATP-dependent Clp protease proteolytic subunit (Escherichia coli (strain K12)) (UniProt P0A6G7); assay: as §3, with “recombinant” for “recombinant human C-terminal 6xHis-tagged ClpP expressed in”, “coli ClpP” for “coli”; in short: as §4
ATP-dependent Clp protease proteolytic subunit (Escherichia coli (strain K12)), sequence (P0A6G7 whole entry): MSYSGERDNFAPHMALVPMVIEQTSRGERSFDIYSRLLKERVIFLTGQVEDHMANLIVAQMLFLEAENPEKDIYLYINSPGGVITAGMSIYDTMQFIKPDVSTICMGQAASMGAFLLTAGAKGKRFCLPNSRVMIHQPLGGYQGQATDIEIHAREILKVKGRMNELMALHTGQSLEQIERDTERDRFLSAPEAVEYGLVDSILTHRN

Chlamydia trachomatis [13] = assay: as §3, with “Chlamydia trachomatis Serovar LGV-L2” for “human”, “6xhis-tagged ClpP1” for “6xHis-tagged ClpP”, “absence” for “absence of AAA+”; in short: as §4
Chlamydia trachomatis [14] = assay: as §3, with “Chlamydia trachomatis Serovar LGV-L2” for “human”, “6xhis-tagged ClpP2” for “6xHis-tagged ClpP”; in short: as §4
Haemophilus influenzae = assay: Antimicrobial activity against Haemophilus influenzae H2192 assessed as bacterial growth inhibition measured after 18 to 20 hrs; format: functional
Neisseria meningitidis = assay: Antimicrobial activity against Neisseria meningitidis MC58 assessed as bacterial growth inhibition measured after 18 to 20 hrs; format: functional

CC(C)(C(=O)NCCSc1ccc(Cl)cc1)S(=O)(=O)c1ccc(C(F)(F)F)cn1
< 65%: Activity (HeLa 229)
Non-Toxic: Activity [1] | Activity [6] | Activity [8]
inactive: inhibition (Klebsiella pneumoniae) | inhibition (Cryptococcus neoformans) | inhibition (Chlamydia trachomatis [2]) | inhibition (Candida albicans) | inhibition (Escherichia coli [3]) | inhibition (Escherichia coli [4]) | inhibition (Staphylococcus aureus [5]) | inhibition (Pseudomonas aeruginosa) | inhibition (Staphylococcus aureus [7]) | inhibition (Acinetobacter baumannii)

CC(C)(C(=O)NCCCc1ccccc1)S(=O)(=O)c1ccccc1
Not Active: Activity [9] | Activity [11]
inactive: inhibition (Klebsiella pneumoniae) | inhibition (Cryptococcus neoformans) | inhibition (Chlamydia trachomatis [2]) | inhibition (Candida albicans) | Activity [12] | inhibition (Escherichia coli [3]) | inhibition (Escherichia coli [4]) | inhibition (Staphylococcus aureus [5]) | inhibition (Pseudomonas aeruginosa) | inhibition (Staphylococcus aureus [7]) | inhibition (Acinetobacter baumannii)
active: Activity (Chlamydia trachomatis [10]) | Activity (Chlamydia trachomatis [13]) | Activity (Chlamydia trachomatis [14])

CC(C)(C(=O)NCCSc1ccccc1Cl)S(=O)(=O)c1ccc(C(F)(F)F)cn1
64 µg/mL: Activity (Neisseria meningitidis)
active: inhibition (Chlamydia trachomatis [2])
32 µg/mL: Activity (Haemophilus influenzae)
